Each structure is given as a SMILES string. Calls of active or inactive are those of the source. The calls are words filed in the database; no cut-off is given here.

One experiment concerns the target Histamine H4 receptor (Homo sapiens, UniProt Q9H3N8). Put plainly: Displacement of [3H]histamine from human histamine H4 receptor expressed in HEK293T cells. The class given is cell-based, HEK-293T. A general note: In a radioligand displacement assay an active substance lowers the binding of a labelled ligand.
For experiment [1], the target named is Histamine H2 receptor (Homo sapiens) (UniProt P25021). Description: Displacement of [3H]aminopotentidine from human histamine H2 receptor expressed in COS7 cells at 10 uM. In kind it is cell-based. To be noted: COS-7. In a few lines: (§1)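 Single-point radioligand displacement at the human receptor, performed externally, with ligand at 10 μM. Reported as % inhibition of radioligand binding, measured in duplicate.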

The subject of experiment [2] is Rattus norvegicus. Description: Antiinflammatory activity in Wistar rat assessed as inhibition of carrageenan-induced paw edema at 10 mg/kg, sc after 6 hrs. The class given is functional, organism-based. Details: dose 10 mg/kg. In a few lines:
(§2)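 Male Wistar rats (180–200 g), fasted; paw inflammation induced by subplantar injection of 0.1 mL 1% carrageenan in carboxymethylcellulose into left hind paw. Compound or vehicle (DMSO solution, freshly prepared) given s.c. at 0.1 mL per 100 g immediately before carrageenan. Paw volume by plethysmometer before injection and at 2, 4, 6 h; edema as % increase over preinjection value (=100). n = 6 per group.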
(In general: Carrageenan injected into the paw causes an acute inflammation.)

Experiment [3] deals with Histamine H3 receptor (Homo sapiens) (UniProt Q9Y5N1). Description: Displacement of [3H]Nalpha-methyl-histamine from human histamine H3 receptor expressed in […] cells at 10 uM. In kind it is cell-based. To be noted: SK-N-MC. In a few lines: as §1
Experiment [4] addresses T1, Histamine H1 receptor (Homo sapiens, UniProt P35367). Description: Displacement of [3H]mepyramine from human histamine H1 receptor expressed in NIH3T3 cells at 10 uM. In kind it is cell-based. In a few lines: as §1
The subject of experiment [5] is Rattus norvegicus. Description: Antiinflammatory activity in Wistar rat assessed as inhibition of carrageenan-induced paw edema at 10 mg/kg, sc after 2 hrs. The class given is functional, organism-based. Details: dose 10 mg/kg. The method in brief: as §2
Experiment [6] concerns Rattus norvegicus. Put plainly: Antiinflammatory activity in Wistar rat assessed as inhibition of carrageenan-induced paw edema at 30 mg/kg, sc after 2 hr. In kind it is functional, organism-based. Details: dose 30 mg/kg. In a few lines: as §2
In experiment [7] the target is T1, Histamine H1 receptor. Put plainly: Displacement of [3H]mepyramine from human histamine H1 receptor expressed in NIH3T3 cells. The class given is cell-based.

T1 sequence (P35367 whole entry): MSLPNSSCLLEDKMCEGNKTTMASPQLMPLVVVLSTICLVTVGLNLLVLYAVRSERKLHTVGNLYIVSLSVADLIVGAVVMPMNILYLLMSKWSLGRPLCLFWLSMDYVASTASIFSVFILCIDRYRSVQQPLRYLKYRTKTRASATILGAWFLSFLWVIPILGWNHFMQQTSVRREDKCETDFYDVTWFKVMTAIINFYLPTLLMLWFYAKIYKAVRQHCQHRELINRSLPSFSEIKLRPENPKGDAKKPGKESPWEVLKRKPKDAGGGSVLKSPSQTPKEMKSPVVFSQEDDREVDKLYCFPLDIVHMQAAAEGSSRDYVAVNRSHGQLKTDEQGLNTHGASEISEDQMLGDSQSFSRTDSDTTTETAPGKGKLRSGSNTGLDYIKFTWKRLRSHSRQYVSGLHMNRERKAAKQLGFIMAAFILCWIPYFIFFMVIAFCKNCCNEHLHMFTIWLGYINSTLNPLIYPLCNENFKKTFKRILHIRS
Histamine H4 receptor, sequence (Q9H3N8 whole entry): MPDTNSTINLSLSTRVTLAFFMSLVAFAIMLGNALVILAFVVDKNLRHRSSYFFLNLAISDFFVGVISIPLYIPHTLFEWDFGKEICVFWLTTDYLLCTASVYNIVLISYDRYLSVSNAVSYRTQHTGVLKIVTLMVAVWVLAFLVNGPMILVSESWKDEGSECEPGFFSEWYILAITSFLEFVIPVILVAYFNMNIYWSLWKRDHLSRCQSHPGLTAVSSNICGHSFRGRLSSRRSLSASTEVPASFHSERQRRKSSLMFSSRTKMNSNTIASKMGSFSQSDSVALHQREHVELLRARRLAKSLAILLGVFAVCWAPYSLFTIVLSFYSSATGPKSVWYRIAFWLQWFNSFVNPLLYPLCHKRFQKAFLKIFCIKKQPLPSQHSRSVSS
Histamine H3 receptor (Homo sapiens), sequence (Q9Y5N1 whole entry): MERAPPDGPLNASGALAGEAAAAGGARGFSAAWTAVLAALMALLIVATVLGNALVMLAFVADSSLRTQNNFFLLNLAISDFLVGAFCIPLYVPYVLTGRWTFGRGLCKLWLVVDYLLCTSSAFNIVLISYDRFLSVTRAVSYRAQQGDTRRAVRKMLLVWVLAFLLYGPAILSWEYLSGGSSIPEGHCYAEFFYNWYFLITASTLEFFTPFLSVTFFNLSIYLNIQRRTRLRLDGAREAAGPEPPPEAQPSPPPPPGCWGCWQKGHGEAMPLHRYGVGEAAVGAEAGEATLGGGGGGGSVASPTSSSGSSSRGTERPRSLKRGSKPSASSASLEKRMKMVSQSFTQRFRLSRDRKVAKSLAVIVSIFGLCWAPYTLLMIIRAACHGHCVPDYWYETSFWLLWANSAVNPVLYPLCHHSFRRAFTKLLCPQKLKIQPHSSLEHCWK
Histamine H2 receptor (Homo sapiens), sequence (P25021 whole entry): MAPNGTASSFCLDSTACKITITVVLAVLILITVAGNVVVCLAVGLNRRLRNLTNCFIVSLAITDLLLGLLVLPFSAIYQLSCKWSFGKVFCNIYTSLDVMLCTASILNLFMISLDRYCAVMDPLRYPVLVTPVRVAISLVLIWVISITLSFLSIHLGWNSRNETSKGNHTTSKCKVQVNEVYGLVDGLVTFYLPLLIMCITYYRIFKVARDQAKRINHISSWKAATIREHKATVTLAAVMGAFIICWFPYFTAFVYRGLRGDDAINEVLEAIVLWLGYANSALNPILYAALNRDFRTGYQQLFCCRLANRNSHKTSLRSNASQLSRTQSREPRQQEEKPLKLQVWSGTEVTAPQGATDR

For the molecule `CN1CCN(c2nc3ccccc3nc2Oc2cccnc2)CC1`, the Ki on Histamine H4 receptor was 1290 nM.
On the same count and under the same terms, for `CN1CCN(c2nc3ccccc3nc2OCCc2ccccc2)CC1` the value was 479 nM.
Molecule `CN1CCN(c2nc3ccccc3nc2-c2ccccc2)CC1` had a Ki on Histamine H4 receptor of 10200 nM.
Same read-out and setting: for `CN(C)CCCOc1nc2ccccc2nc1N1CCN(C)CC1` the value was 3980 nM.
On the same count and under the same terms, for `CC(C)COc1nc2ccccc2nc1N1CCN(C)CC1` the value was 5750 nM.
The molecule `CN1CCN(c2nc3ccccc3nc2Oc2ccccc2)CC1` had a Ki on Histamine H4 receptor of 324 nM.
Same read-out and setting: for `CN1CCN(c2nc3cc(Cl)c(Cl)cc3nc2Oc2ccccc2)CC1` the value was 1170 nM; for `CN1CCN(c2nc3ccccc3nc2Cl)CC1`, 229 nM.
Turning to `CN1CCN(c2nc3ccccc3nc2OCc2cccc(Cl)c2)CC1`, the Ki at Histamine H4 receptor is 269 nM.
Same read-out and setting: the figure for `CN1CCN(c2nc3cc(Cl)c(Cl)cc3nc2CCc2ccccc2)CC1` is 3980 nM; for `Cc1ccc(Oc2nc3ccccc3nc2N2CCN(C)CC2)cc1` it is 2190 nM; for `CN1CCN(c2nc3ccccc3nc2OCc2ccncc2)CC1` it is 4370 nM.
Molecule `CN1CCN(c2nc3ccccc3[nH]c2=O)CC1` had a Ki at Histamine H4 receptor of 61.7 nM.
As for `CN1CCN(c2nc3ccccc3nc2OCc2ccc(Cl)cc2)CC1`, on Histamine H4 receptor, the Ki was 2290 nM.
Consider `CN1CCN(c2nc3ccccc3nc2Oc2ccc(F)cc2)CC1`, for which the affinity on Histamine H4 receptor, expressed as Ki, was 1580 nM.
On the same count and under the same terms, the figure for `COc1nc2cc(Cl)ccc2nc1N1CCN(C)CC1` is 26.3 nM.
Still for that read-out and setting: for `CN1CCCN(c2nc3cc(Cl)ccc3[nH]c2=O)CC1` the value was 977 nM; for `CN1CCN(c2nc3ccccc3nc2OCc2ccccc2)CC1`, 295 nM; for `CN1CCN(c2nc3ccccc3nc2OCc2ccccn2)CC1`, 468 nM.
Still for that read-out and setting: the figure for `CCN1CCN(c2nc3ccccc3nc2Cc2ccccc2)CC1` is 2690 nM; for `CN1CCN(c2nc3ccccc3nc2Sc2ccccc2)CC1` it is 363 nM.
On Histamine H4 receptor, `CN1CCN(c2nc3ccccc3nc2NCc2ccccc2)CC1` had a Ki of 7410 nM.
Same read-out and setting: for `CN1CCN(c2cnc3ccccc3n2)CC1` the value was 891 nM; for `CN1CCN(c2nc3ccccc3nc2Oc2cccc(N(C)C)c2)CC1`, 1550 nM.
On to `CN1CCN(c2nc3cc(Cl)c(Cl)cc3[nH]c2=O)CC1`, for which the inhibition in experiment [1] stood at 42%; in experiment [3], 64%; at Histamine H1 receptor [4], 7%. The result in the experiment with Rattus norvegicus [2] and in the experiment with Rattus norvegicus [5] was Active. The inhibitory constant (Ki) at Histamine H4 receptor was 5.62 nM.
As for `Cc1cccc(Oc2nc3ccccc3nc2N2CCN(C)CC2)c1`, the affinity at Histamine H4 receptor corresponds to a Ki of 575 nM.
On the same count and under the same terms, for `CN1CCN(c2nc3ccccc3nc2Oc2ccc(Cl)cc2)CC1` the value was 2340 nM.
For `CN1CCN(c2nc3ccccc3nc2Cc2ccccc2)CC1`, the inhibition amounted to 62% in experiment [1], 26% in experiment [3] and 86% at Histamine H1 receptor [4]. For the same molecule, the result in the experiment on Rattus norvegicus [6] was Active. Further, the results for the inhibition constant (Ki) on Histamine H1 receptor [7] and on Histamine H4 receptor were 741 nM and 39.8 nM, respectively.
For `CN1CCN(c2nc3ccccc3nc2Oc2ccc(Cl)c(Cl)c2)CC1`, the Ki on Histamine H4 receptor is 1700 nM.
Same read-out and setting: for `COc1nc2ccccc2nc1N1CCN(C)CC1` the value was 339 nM; for `CN1CCN(c2nc3cc(Cl)ccc3[nH]c2=O)CC1`, 11.7 nM.
The same measure, in the same setting: the figure for `CN1CCN(c2ccc3cc(Cl)ccc3n2)CC1` is 589 nM; for `CCOc1nc2ccccc2nc1N1CCN(C)CC1` it is 229 nM.
`CN1CCN(c2nc3ccccc3nc2OCc2cccnc2)CC1`: the Ki on Histamine H4 receptor is 2950 nM.
Same read-out and setting: the figure for `CN1CCN(c2nc3ccccc3nc2C(F)(F)F)CC1` is 2510 nM; for `CN1CCN(c2cnc3cc(Cl)ccc3n2)CC1` it is 91.2 nM; for `COc1ccc(Oc2nc3ccccc3nc2N2CCN(C)CC2)cc1` it is 2340 nM.
`CN1CCN(c2nccc3ccccc23)CC1`: the Ki at Histamine H4 receptor is 20400 nM.
Still for that read-out and setting: for `COc1ccc(COc2nc3ccccc3nc2N2CCN(C)CC2)cc1` the value was 708 nM.
Same read-out and setting: for `CN1CCN(c2nc3ccccc3nc2OC2CCCCC2)CC1` the value was 13200 nM.
Same read-out and setting: the figure for `COc1nc2cc(Cl)c(Cl)cc2nc1N1CCN(C)CC1` is 57.5 nM.
Consider `CN1CCN(c2nc3ccccc3nc2OCCCCc2ccccc2)CC1`, for which, on Histamine H4 receptor, the inhibitory constant (Ki) was 2950 nM.
`Cc1nc2cc(Cl)c(Cl)cc2nc1N1CCN(C)CC1` showed a Ki at Histamine H4 receptor of 63.1 nM.
`Cc1ccc(COc2nc3ccccc3nc2N2CCN(C)CC2)cc1`: the Ki at Histamine H4 receptor was 1380 nM.
`CN1CCN(c2ccc3ccccc3n2)CC1` gave an inhibition constant Ki at Histamine H4 receptor of 6920 nM.
Same read-out and setting: the figure for `Cc1nc2ccccc2nc1N1CCN(C)CC1` is 200 nM.

By Ki is commonly meant a dissociation constant, usually derived from enzyme kinetics or from competition with a known ligand. In general, inhibition refers to the percentage by which the read-out fell short of the control. A higher inhibition goes with strong suppression.

Values taken from ChEMBL document CHEMBL1144727, “Fragment based design of new H4 receptor-ligands with anti-inflammatory properties in vivo” (J Med Chem, 2008).
